According to ChEMBL document CHEMBL3046169, “Synthesis and bioactivity study of 2-acylamino-substituted N'-benzylbenzohydrazide derivatives” (2012):

Tests used:
Format in all cases: functional
Plutella xylostella = test: Pesticidal activity against Plutella xylostella (diamondback moth) second-instar larvae grown on cruciferous vegetables leaves leaves as pest mortality at 600 mg/L measured 48 hr post compound exposure
In short: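 Over 20 second-instar larvae on cruciferous vegetable leaves dipped 5 s in compound diluted in distilled water containing 0.05% Triton X-100, excess liquid removed. Kept in illumination box at 25 ± 1 °C; mortality recorded 48 h after treatment. Each test in triplicate.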

Tetranychus cinnabarinus = test: Pesticidal activity against Tetranychus cinnabarinus (carmine spider mite) third- instar larvae grown on Phaseolus vulgaris leaves assessed as pest mortality at 600 mg/L measured 48 hr post compound exposure
In short: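 More than 20 third-instar mite larvae on Phaseolus vulgaris leaves dipped 5 s in compound solutions (water with 0.05% Triton X-100), excess liquor removed. Larvae held at 25 ± 1 °C in illumination box; mortality read at 48 h. Primary screen at 600 mg L⁻¹, follow-up at 400, 200, 100, 50 and 25 mg L⁻¹ with LC50 calculated. Triplicate tests.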

Aphis gossypii = test: Pesticidal activity against Aphis gossypii (cotton aphid) third-instar nymphae grown on tender Hibiscus syriacus leaves assessed as pest mortality at 600 mg/L measured 24 hr post compound exposure; settings: in Hibiscus syriacus
In short: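 Leaf-dip bioassay: over 30 healthy apterous third-instar nymphs on tender Hibiscus syriacus leaves dipped 5 s in compound diluted in distilled water with 0.05% Triton X-100, excess fluid removed. Held in illumination box at 25 ± 1 °C; mortality scored after 24 h. Tests in triplicate.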

SMILES	mortality at 600 µg/mL (Plutella xylostella)	mortality at 600 µg/mL (Tetranychus cinnabarinus)	mortality at 600 µg/mL (Aphis gossypii)
Cc1cc(Cl)cc(C(=O)NNCc2ccc(Cl)cc2Cl)c1NC(=O)CC(C)(C)C	88%	88.8%	62%
Cc1cc(Br)cc(C(=O)NNCc2ccccc2)c1NC(=O)C(C)(C)CCl	52%	20.3%	84.6%
Cc1cc(Cl)cc(C(=O)NNCc2ccccc2F)c1NC(=O)C(C)(C)C	76%	80.5%	38.9%
Cc1cc(Br)cc(C(=O)NNCc2ccc(Cl)cc2Cl)c1NC(=O)C(C)(C)C	34%	77%	90.2%
Cc1cccc(C(=O)NNCc2cccc(C(F)(F)F)c2)c1NC(=O)C(C)(C)C	64%	46.8%	75%
Cc1cc(Cl)cc(C(=O)NNCc2ccccc2)c1NC(=O)C(C)(C)C	34%	92.5%	52.4%
CC(C)(C)C(=O)Nc1ccc(Cl)cc1C(=O)NNCc1cccc(C(F)(F)F)c1	28%	73.8%	28.9%
Cc1cc(Cl)cc(C(=O)NNCc2ccc(Cl)nc2)c1NC(=O)C(C)(C)C	50%	81.3%	24.2%
Cc1cc(Br)cc(C(=O)NNCc2cccc(C(F)(F)F)c2)c1NC(=O)C(C)(C)C	16%	19.8%	54.2%
Cc1cccc(C(=O)NNCc2ccccc2Cl)c1NC(=O)C(C)(C)C	64%	5.9%	92.2%
Cc1cc(Br)cc(C(=O)NNCc2ccccc2Cl)c1NC(=O)C(C)(C)C	64%	40.1%	49.1%
Cc1cc(Cl)cc(C(=O)NNCc2ccccc2Cl)c1NC(=O)C(C)(C)CCl	64%	11%	14.5%
CC(C)(C)C(=O)Nc1ccc(Cl)cc1C(=O)NNCc1ccc(F)cc1	–	73.8%	91.3%
Cc1cc(Br)cc(C(=O)NNCc2cccc(C(F)(F)F)c2)c1NC(=O)C(C)(C)CCl	52%	72.7%	78.6%
Cc1cccc(C(=O)NNCc2ccc(Cl)cc2Cl)c1NC(=O)C(C)(C)C	50%	52.9%	89.4%
Cc1cc(Cl)cc(C(=O)NNCc2ccccc2F)c1NC(=O)C(C)(C)CCl	100%	61.1%	70.2%
Cc1cccc(C(=O)NNCc2cccc(C(F)(F)F)c2)c1NC(=O)CC(C)(C)C	40%	57.9%	94.2%
Cc1cc(Cl)cc(C(=O)NNCc2ccc(Cl)cc2Cl)c1NC(=O)C(C)(C)C	64%	69%	77.8%
Cc1cccc(C(=O)NNCc2ccccc2)c1NC(=O)C(C)(C)C	52%	16.7%	62.3%
